The source made the active and inactive calls. The calls are words filed in the database; no cut-off is given here.

Experimental findings from ChEMBL document CHEMBL4017509, “A Dual Modulator of Farnesoid X Receptor and Soluble Epoxide Hydrolase To Counter Nonalcoholic Steatohepatitis” (J Med Chem, 2017) are described below.

Series [1] concerns the target Retinoic acid receptor RXR-gamma (Homo sapiens) (UniProt P48443). The experiment in a line: Transactivation of human GAL4-fused RXRgamma ligand binding domain expressed in […] cells at 10 uM after 12 to 14 hrs by dual-glo luciferase reporter gene assay. The series is classed as cell-based. The gist of the method:
(§1)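 HEK293T cells in DMEM/10% FCS, Opti-MEM before Lipofectamine LTX transfection with pFR-Luc reporter, pRL-SV40 and pFA-CMV GAL4–LBD plasmid. 5 h later compound in 0.1% DMSO, Opti-MEM, overnight (12−14 h). Dual luciferase; firefly/renilla ×1000 = RLU, fold over DMSO control; triplicates, ≥3 independent repeats.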

Series [2] addresses Retinoic acid receptor gamma (Homo sapiens) (UniProt P13631). The experiment in a line: Transactivation of human GAL4-fused RARgamma ligand binding domain expressed in […] cells at 10 uM after 12 to 14 hrs by dual-glo luciferase reporter gene assay. It is filed as cell-based. In short, it runs like this: as §1
Series [3] deals with Nuclear receptor subfamily 1 group I member 3 (Homo sapiens, UniProt Q14994). Description: Transactivation of human GAL4-fused CAR ligand binding domain expressed in […] cells at 10 uM after 12 to 14 hrs by dual-Glo luciferase reporter gene assay. The series is classed as cell-based. The gist of the method: as §1
Chain of Nuclear receptor subfamily 1 group I member 3 (Q14994 whole entry, the tested form may be a part): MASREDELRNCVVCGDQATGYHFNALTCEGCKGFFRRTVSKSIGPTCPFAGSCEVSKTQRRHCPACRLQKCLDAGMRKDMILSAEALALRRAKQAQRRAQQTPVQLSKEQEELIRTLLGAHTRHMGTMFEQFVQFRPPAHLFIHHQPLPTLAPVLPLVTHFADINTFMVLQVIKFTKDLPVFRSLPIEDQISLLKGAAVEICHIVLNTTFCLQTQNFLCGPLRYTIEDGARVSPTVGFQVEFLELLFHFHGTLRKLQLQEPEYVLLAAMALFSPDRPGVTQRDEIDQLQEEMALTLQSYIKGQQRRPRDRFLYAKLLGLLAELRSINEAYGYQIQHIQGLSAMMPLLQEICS
For series [4], the target named is T1, Bile acid receptor (Homo sapiens) (UniProt Q96RI1).
T1 sequence (whole entry): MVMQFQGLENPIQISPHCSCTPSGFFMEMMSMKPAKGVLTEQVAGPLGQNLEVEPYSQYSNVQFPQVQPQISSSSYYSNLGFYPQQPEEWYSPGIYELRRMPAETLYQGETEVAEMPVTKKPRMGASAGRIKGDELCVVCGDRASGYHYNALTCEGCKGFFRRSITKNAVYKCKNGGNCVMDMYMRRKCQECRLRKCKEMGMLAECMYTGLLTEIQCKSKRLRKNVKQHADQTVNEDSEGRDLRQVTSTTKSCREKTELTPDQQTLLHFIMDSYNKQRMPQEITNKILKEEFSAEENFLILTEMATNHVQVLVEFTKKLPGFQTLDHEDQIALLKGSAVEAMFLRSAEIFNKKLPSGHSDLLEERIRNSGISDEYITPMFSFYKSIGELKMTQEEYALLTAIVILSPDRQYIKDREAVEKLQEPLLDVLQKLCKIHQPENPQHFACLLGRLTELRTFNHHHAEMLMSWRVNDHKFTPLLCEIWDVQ
The experiment in a line: Transactivation of FXR in human HepG2 cells assessed as FGF19 mRNA expression at 1 uM after 8 to 16 hrs by SYBR green based qRT-PCR analysis relative to DMSO control. The series is classed as cell-based. The gist of the method: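 HepG2 cells incubated with test compound (0.1 and 1 μM) or 0.1% DMSO for 8 or 16 h, washed in cold PBS, RNA extracted; target mRNA by SYBR Green qRT-PCR, duplicate samples, ≥4 independent experiments; comparative ΔΔCt with GAPDH reference, vehicle set as 100%.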

Series [5] addresses T2, Bifunctional epoxide hydrolase 2 (Homo sapiens) (UniProt P34913).
T2 sequence (whole entry): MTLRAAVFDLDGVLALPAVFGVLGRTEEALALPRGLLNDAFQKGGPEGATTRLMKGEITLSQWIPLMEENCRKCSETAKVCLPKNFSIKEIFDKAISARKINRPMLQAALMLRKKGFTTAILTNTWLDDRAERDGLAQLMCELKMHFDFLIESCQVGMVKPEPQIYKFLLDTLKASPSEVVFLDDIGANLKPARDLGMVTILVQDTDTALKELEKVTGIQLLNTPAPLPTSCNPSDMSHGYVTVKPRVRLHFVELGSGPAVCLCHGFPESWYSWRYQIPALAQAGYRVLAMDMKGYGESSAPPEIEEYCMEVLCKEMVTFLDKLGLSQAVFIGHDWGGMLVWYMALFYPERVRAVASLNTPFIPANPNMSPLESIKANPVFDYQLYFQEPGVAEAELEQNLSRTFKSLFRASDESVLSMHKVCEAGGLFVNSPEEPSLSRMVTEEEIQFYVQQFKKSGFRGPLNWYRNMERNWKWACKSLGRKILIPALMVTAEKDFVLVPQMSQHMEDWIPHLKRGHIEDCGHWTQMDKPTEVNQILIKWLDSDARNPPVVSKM
Description: Inhibition of sEH in human HepG2 cells assessed as NF-kappaB mRNA expression at 1 uM after 8 to 16 hrs by SYBR green based qRT-PCR analysis relative to DMSO control. It is filed as cell-based. In short, it runs like this: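 HepG2 cells treated with compound or 0.1% DMSO vehicle; NF-κB mRNA quantified by SYBR Green qRT-PCR, comparative ΔΔCt with GAPDH reference; expressed as % of vehicle (100%).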

Series [6] in a line: Half life in C57BL/6JRj mouse at 10 mg/kg, po measured up to 480 mins post dose by LC-MS analysis. It is filed as ADME, organism-based. As to conditions: in vivo. In short, it runs like this:
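Male C57BL/6JRj mice (23−26 g), six dosed once orally at 10 mg/kg in water with 1% HPMC/Tween 80 (99:1), three vehicle. Tail-vein blood (20 μL) at 15, 30, 60, 120, 240 and 480 min, last by retro-orbital puncture. Blood spiked, acetonitrile precipitation with griseofulvin internal standard, LC−MS on phenyl-hexyl column. Noncompartmental PK analysis.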

In series [7] the target is T3, Peroxisome proliferator-activated receptor gamma (Homo sapiens) (UniProt P37231).
T3 sequence (whole entry): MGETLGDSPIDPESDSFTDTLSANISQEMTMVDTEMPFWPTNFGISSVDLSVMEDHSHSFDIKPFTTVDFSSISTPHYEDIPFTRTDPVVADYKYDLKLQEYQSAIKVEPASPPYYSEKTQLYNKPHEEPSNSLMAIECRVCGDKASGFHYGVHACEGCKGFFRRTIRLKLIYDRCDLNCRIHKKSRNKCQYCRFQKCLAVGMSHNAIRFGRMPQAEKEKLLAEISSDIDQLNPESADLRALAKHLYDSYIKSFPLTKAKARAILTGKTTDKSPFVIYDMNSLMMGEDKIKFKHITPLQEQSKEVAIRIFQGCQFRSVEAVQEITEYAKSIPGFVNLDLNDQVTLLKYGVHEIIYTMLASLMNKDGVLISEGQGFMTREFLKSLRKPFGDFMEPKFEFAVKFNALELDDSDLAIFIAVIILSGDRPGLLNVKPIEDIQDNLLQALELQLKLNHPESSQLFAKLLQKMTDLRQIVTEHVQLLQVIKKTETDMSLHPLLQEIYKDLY
The experiment in a line: Transactivation of PPARgamma in human HepG2 cells assessed as FAM3A mRNA expression at 10 uM after 8 to 16 hrs by SYBR green based qRT-PCR analysis relative to DMSO control. The series is classed as cell-based. In short, it runs like this:
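HepG2 cells treated 8 or 16 h with compound or 0.1% DMSO, washed in cold PBS, RNA extracted; SYBR Green qRT-PCR in duplicate, ≥4 independent experiments (n = 3 for CD36/FAM3A). ΔΔCt method with GAPDH reference; expression as % of vehicle (100%). Pioglitazone 1 μM used as positive control for the PPARγ genes.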

In series [8] the target is G-protein coupled bile acid receptor 1 (Homo sapiens) (UniProt Q8TDU6). Description: Agonist activity at TGR5 (unknown origin) at 10 uM.
Chain of G-protein coupled bile acid receptor 1 (Homo sapiens) (Q8TDU6 whole entry): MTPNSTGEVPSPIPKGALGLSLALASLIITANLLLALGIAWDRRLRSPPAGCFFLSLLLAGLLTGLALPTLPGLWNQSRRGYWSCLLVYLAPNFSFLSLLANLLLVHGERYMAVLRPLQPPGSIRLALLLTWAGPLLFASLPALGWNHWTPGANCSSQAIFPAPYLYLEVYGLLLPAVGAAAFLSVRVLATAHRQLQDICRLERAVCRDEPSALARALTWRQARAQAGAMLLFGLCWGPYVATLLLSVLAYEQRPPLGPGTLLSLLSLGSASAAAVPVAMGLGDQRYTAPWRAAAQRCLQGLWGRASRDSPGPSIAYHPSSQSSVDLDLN

Chain of Retinoic acid receptor RXR-gamma (Homo sapiens) (P48443 whole entry, the tested form may be a part): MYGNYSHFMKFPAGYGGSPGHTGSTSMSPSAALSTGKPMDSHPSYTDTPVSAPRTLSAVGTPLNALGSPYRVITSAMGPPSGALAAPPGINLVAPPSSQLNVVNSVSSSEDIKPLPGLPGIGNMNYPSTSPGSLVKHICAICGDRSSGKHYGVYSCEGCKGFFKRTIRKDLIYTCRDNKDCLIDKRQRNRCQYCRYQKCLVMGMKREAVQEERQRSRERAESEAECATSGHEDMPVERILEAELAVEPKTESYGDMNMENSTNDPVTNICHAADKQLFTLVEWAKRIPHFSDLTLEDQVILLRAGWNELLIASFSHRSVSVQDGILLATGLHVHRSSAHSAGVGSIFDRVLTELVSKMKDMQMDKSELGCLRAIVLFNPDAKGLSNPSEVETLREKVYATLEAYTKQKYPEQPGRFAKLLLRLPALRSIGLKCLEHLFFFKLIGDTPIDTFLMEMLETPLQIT
Chain of Retinoic acid receptor gamma (Homo sapiens) (P13631 whole entry, the tested form may be a part): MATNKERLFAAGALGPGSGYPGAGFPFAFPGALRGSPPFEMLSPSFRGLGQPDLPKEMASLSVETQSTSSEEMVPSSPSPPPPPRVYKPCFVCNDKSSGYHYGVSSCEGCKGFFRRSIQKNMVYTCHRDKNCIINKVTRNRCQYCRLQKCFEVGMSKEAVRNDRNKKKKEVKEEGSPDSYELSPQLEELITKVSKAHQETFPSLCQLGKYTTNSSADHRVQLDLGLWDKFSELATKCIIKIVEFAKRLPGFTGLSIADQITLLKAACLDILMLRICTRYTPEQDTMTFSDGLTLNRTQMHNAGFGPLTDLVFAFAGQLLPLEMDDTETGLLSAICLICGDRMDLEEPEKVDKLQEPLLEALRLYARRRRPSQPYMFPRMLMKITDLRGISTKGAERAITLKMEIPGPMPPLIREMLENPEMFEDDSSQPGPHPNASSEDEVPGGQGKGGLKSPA

For the compound `CC(C)(C)c1ccc(C(=O)NCc2ccc(NS(C)(=O)=O)cc2Cl)cc1`, the outcome in series [1], in series [2] and in series [8] was inactive. Also, the Activity entry in series [3] was “Not Active”; in series [4] it was 325%; in series [7], 142%. In addition, the inhibition in series [5] was 17.6%. The half-life in series [6] was 42 min.
